Measured values as given in ChEMBL document CHEMBL1799995, “17(R),18(S)-epoxyeicosatetraenoic acid, a potent eicosapentaenoic acid (EPA) derived regulator of cardiomyocyte contraction: structure-activity relationships and stable analogues” (J Med Chem, 2011).
pEC50: −log10 of the molar value. The source made the active and inactive calls. The rule behind the calls is not given here.

Tests used:
[1] = Negative chronotropic activity in neonatal Wistar rat Cardiomyocytes assessed as change in heart beating at 30 nM and at 37 degC after 5 mins; assay type: functional, Cardiac muscle cell
Procedure, shortened: (§1)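 NRCMs from 1–2-day-old Wistar rats were cultured as monolayers in Halle SM 20-I medium with 10% heat-inactivated FCS and 2 μM fluorodeoxyuridine. Spontaneously beating clusters formed after 5–7 days (120–150 beats/min at 37 °C, inverted microscope). Compounds came from 1000-fold ethanol stocks and were tested at 30 nM final. Beating rates of 6–8 clusters were counted before and 5 min after addition. The change in beats/min is given as mean ± SE, n = 18–40 clusters from ≥3 independent cultures.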

[2] = Inhibition of (Z)-16-(2-(methylamino)-2-oxoacetamido)hexadec-11-enoic acid-induced negative chronotropic activity in neonatal Wistar rat Cardiomyocytes at 30 nM after 5 mins; assay type: functional, Cardiac muscle cell; design: scale not given: the % may be the effect or the level left
Procedure, shortened: (§2)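 NRCMs from 1–2-day-old Wistar rats were cultured as monolayers in Halle SM 20-I medium with 10% heat-inactivated FCS and 2 μM fluorodeoxyuridine. Spontaneously beating clusters formed after 5–7 days (120–150 beats/min). Cells were preincubated with the test antagonist (30 nM final) for 5 min at 37 °C, then the agonist was added (30 nM final). Beating was counted under an inverted microscope.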

[3] = Inhibition of (5Z,8Z,11Z,14Z)-16-(3-ethyloxiran-2-yl)hexadeca-5,8,11,14-tetraenoic acid-induced negative chronotropic activity in neonatal Wistar rat Cardiomyocytes at 30 nM after 5 mins; assay type: functional, Cardiac muscle cell; design: scale not given: the % may be the effect or the level left; procedure, shortened: as §2
[4] = Inhibition of (5Z,11Z)-16-(3-ethyloxiran-2-yl)hexadeca-5,11-dienoic acid-induced negative chronotropic activity in neonatal Wistar rat Cardiomyocytes at 30 nM after 5 mins; assay type: functional, Cardiac muscle cell; design: scale not given: the % may be the effect or the level left; procedure, shortened: as §2
Cardiac muscle cell [5] = assay: Inhibition of (Z)-16-(3-ethyloxiran-2-yl)hexadec-11-enoic acid -induced negative chronotropic activity in neonatal Wistar rat Cardiomyocytes at 30 nM after 5 mins; assay type: functional, cell-based; procedure, shortened: as §2
[6] = Inhibition of EPA-induced negative chronotropic activity in neonatal Wistar rat Cardiomyocytes at 30 nM after 5 mins; assay type: functional, Cardiac muscle cell; design: scale not given: the % may be the effect or the level left
[7] = biological target: T1, Bifunctional epoxide hydrolase 2 (Homo sapiens) (UniProt P34913); assay: Inhibition of soluble epoxide hydrolase at 5 uM
T1 sequence (whole entry): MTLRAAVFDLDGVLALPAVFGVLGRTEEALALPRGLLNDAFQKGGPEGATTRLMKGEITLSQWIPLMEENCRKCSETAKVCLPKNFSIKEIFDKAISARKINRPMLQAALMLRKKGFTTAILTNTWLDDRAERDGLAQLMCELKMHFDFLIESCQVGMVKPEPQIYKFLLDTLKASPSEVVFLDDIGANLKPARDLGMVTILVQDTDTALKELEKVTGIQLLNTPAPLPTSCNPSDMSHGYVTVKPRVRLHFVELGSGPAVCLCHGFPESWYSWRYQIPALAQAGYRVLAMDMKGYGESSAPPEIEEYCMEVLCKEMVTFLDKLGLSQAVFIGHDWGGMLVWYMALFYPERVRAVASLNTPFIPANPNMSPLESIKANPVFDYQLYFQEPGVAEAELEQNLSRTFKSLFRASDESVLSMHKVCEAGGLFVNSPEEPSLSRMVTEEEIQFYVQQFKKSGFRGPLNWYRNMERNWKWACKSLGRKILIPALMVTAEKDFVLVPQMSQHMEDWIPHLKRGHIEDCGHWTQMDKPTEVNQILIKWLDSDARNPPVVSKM

Cardiac muscle cell [8] = assay: Negative chronotropic activity in neonatal Wistar rat Cardiomyocytes assessed as change in heart beating at > 5 nM after 5 mins at 37 degC; assay type: functional, cell-based
[9] = Metabolic stability in rat liver homogenates assessed as compound remaining after 30 mins by LC-MS analysis; assay type: ADME, tissue-based
Procedure, shortened: (§3)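 Compounds were incubated with rat liver homogenate plus NADPH for 30 min at 37 °C. Parent compound and hydroxy-metabolites were analysed by LC/MS.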

Liver [10] = assay: Metabolic stability in rat liver homogenates assessed as formation of regioisomeric hydroxy metabolite after 30 mins by LC-MS analysis; assay type: ADME, tissue-based; settings: tissue homogenate, 0.5 h; procedure, shortened: as §3
[11] = Metabolic stability in rat liver homogenates after 30 mins by LC-MS analysis; assay type: ADME, tissue-based; procedure, shortened: as §3
Liver [12] = assay: Metabolic stability in rat liver homogenates assessed as epoxidation of compound by LC-MS analysis; assay type: ADME, tissue-based; settings: tissue homogenate
Liver [13] = assay: Metabolic stability in rat liver homogenates assessed as formation of vic-diol 4 by LC-MS analysis; assay type: ADME, tissue-based; settings: tissue homogenate
Liver [14] = assay: Metabolic stability in rat liver homogenates assessed as hydroxylation of compound by LC-MS analysis; assay type: ADME, tissue-based; settings: tissue homogenate; procedure, shortened: as §3
[15] = Negative chronotropic activity in neonatal Wistar rat Cardiomyocytes assessed as change in heart beating after 5 mins at 37 degC; assay type: functional, cell-based; settings: cardiac muscle cell; procedure, shortened: as §1
[16] = biological target: T1, Bifunctional epoxide hydrolase 2 (Homo sapiens); settings: 1 to 5 uM

SMILES	Activity [1] [bpm]	also measured
CCNC(=O)NC/C=C\CCCCCCCCCCCCC(=O)O	17.8	
CCC1OC1CCCCCCCCCCCCCCCC(=O)O (stereo not given)	0.8	
CC[C@H]1O[C@H]1C/C=C\CCCCCCCCCCCCC(=O)O	0.7	
CC[C@@H]1O[C@@H]1CCCC/C=C\CCCCCCCCCC(=O)O	-20.3	
CCC1OC1C/C=C\CCCC/C=C\CCCCCCC(=O)O (stereo not given)	-2.7	Activity [2]: 90%; Activity [3]: 90%; Activity [4]: 90%; Activity (Cardiac muscle cell [5]): Active; Activity [6]: 90%
CCCC(=O)N(CCCC/C=C\CCCCCCCCCC(=O)O)C(C)C	0.2	
CCCC(=O)NC/C=C\CCCCCCCCCCCCC(=O)O	12.8	
CCCNC(=O)CCCC/C=C\CCCCCCCCCC(=O)O	-4.7	
CCCC(=O)NCCCC/C=C\CCCCCCCCCC(=O)O	-1.6	
CCC1OC1C/C=C\CCCCCCC/C=C\CCCC(=O)O (stereo not given)	0	
CC[C@H]1O[C@H]1C/C=C\C/C=C\C/C=C\C/C=C\CCCC(=O)O	1.3	
CC[C@H]1O[C@H]1CCCC/C=C\CCCCCCCCCC(=O)O	3.3	
CCC1OC1CCCC/C=C\CCCCCCCCCC(=O)O (stereo not given)	-18.3	
CCC1OC1CCCCCCC/C=C\CCCCCCC(=O)O (stereo not given)	-0.6	
CCC1OC1C/C=C\CCCCCCCCCCCCC(=O)O (stereo not given)	-1.2	Activity (Cardiac muscle cell [5]): Active
O=C(O)CCCCCCCCC/C=C\CCCC[C@H]1O[C@H]1CCO	-4.8	
CNC(=O)C(=O)NC/C=C\CCCCCCCCCCCCC(=O)O	-1.3	inhibition [7]: inactive
CCC1OC1CCCC/C=C\CCCC/C=C\CCCC(=O)O (stereo not given)	-19.8	
CNC(=O)C(=O)NCCCC/C=C\CCCCCCCCCC(=O)O	-33.7	Activity (Cardiac muscle cell [8]): Active; remaining at 0.5 h [9]: > 85%; inhibition [7]: inactive; Stability (Liver [10]): Stable
CNC(=O)C(=O)NCCCCC#CCCCCCCCCCC(=O)O	-2.6	
CCC1OC1C/C=C\C/C=C\C/C=C\C/C=C\CCCC(=O)O (stereo not given)	-22.5	remaining at 0.5 h [11]: 20%; Stability (Liver [12]): Unstable; Stability (Liver [13]): Unstable; Stability (Liver [14]): Unstable
CCN(C)C(=O)N(C)CCCC/C=C\CCCCCCCCCC(=O)O	-5.8	
CCCCNC(=O)CCC/C=C\CCCCCCCCCC(=O)O	-22.4	
CNC(=O)C(=O)NCCCC/C=C/CCCCCCCCCC(=O)O	-4.7	Activity (Cardiac muscle cell [8]): inactive
CCC(O)C(O)C/C=C\C/C=C\C/C=C\C/C=C\CCCC(=O)O (stereo not given)	0	
CC[C@@H]1O[C@@H]1C/C=C\C/C=C\C/C=C\C/C=C\CCCC(=O)O	-21.3	pEC50 [15]: 9.00; Activity (Cardiac muscle cell [8]): Active
CCC1OC1CCCCCCCCCC/C=C\CCCC(=O)O (stereo not given)	-0.6	
CC[C@@H]1O[C@@H]1C/C=C\CCCCCCCCCCCCC(=O)O	-21.1	
CCNC(=O)NCCCC/C=C\CCCCCCCCCC(=O)O	-27	Activity (Cardiac muscle cell [8]): Active; inhibition [16]: Dose-dependent effect
O=C(O)CCCCCCCCC/C=C\CCCC[C@@H]1O[C@@H]1CCO	-1.4	
